The target of assay [1] is T1, Neuropeptide FF receptor 2 (Homo sapiens, UniProt Q9Y5X5). Kind of assay: Agonist activity at human NPFF2 receptor expressed in COS1 cells assessed as [3H]inositol phosphate accumulation after 2 hrs by liquid scintillation counting. In kind it is functional, cell-based, COS-1.
In assay [2] the target is Neuropeptide FF receptor 2 (Homo sapiens, UniProt Q9Y5X5, Y417A). Briefly: Agonist activity at human NPFF2 receptor F/Y7.35A mutant assessed as [3H]inositol phosphate accumulation after 2 hrs by liquid scintillation counting. The class given is functional. Summed up: (§1)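 IP accumulation in COS-7 cells transiently cotransfected with human NPFFR (Ala point mutant or wt) plus chimeric G protein. Cells seeded at 60,000/well and grown to subconfluency. Compounds were dissolved in DMSO and diluted in DMEM with 10 mM LiCl (1% v/v DMSO final). Stimulation lasted 2 h.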

Assay [3] concerns the target Neuropeptide FF receptor 2 (Homo sapiens, UniProt Q9Y5X5, D400A). Kind of assay: Agonist activity at human NPFF2 receptor D6.59A mutant assessed as [3H]inositol phosphate accumulation after 2 hrs by liquid scintillation counting. In kind it is functional. The procedure, abridged: as §1
Assay [4] addresses T1, Neuropeptide FF receptor 2. Kind of assay: Agonist activity at human NPFF2 receptor expressed in COS1 cells assessed as [3H]inositol phosphate accumulation at 10 uM after 2 hrs by liquid scintillation counting relative to NPFF. The class given is functional, cell-based. The conditions noted are these: COS-1.
The subject of assay [5] is Neuropeptide FF receptor 2 (Homo sapiens), Q9Y5X5 [Y321A]. Briefly: Agonist activity at human NPFF2 receptor Y5.38A mutant assessed as [3H]inositol phosphate accumulation at 10 uM after 2 hrs by liquid scintillation counting relative to NPFF. The class given is functional. The procedure, abridged: as §1
Assay [6] has as its system Neuropeptide FF receptor 2 (Homo sapiens), Q9Y5X5 [Y415A]. Briefly: Agonist activity at human NPFF2 receptor Y7.33A mutant assessed as [3H]inositol phosphate accumulation at 10 uM after 2 hrs by liquid scintillation counting relative to NPFF. The class given is functional.
Assay [7] has as its system Neuropeptide FF receptor 2 (Homo sapiens), Q9Y5X5 [Y417A]. Briefly: Agonist activity at human NPFF2 receptor F/Y7.35A mutant assessed as [3H]inositol phosphate accumulation at 10 uM after 2 hrs by liquid scintillation counting relative to NPFF. In kind it is functional. The procedure, abridged: as §1
The target in assay [8] is T2, Neuropeptide FF receptor 1 (Homo sapiens, UniProt Q9GZQ6). Briefly: Competitive antagonist activity at human NPFF1 receptor expressed in COS1 cells assessed as inhibition of NPVF-induced [3H]inositol phosphate accumulation after 2 hrs by liquid scintillation counting. In kind it is functional, cell-based, COS-1. The conditions noted are these: read-out: pA2 (converted).

In assay [9] the target is Neuropeptide FF receptor 2 (Homo sapiens, UniProt Q9Y5X5, Y321A). Kind of assay: Agonist activity at human NPFF2 receptor Y5.38A mutant assessed as [3H]inositol phosphate accumulation after 2 hrs by liquid scintillation counting. The class given is functional. The procedure, abridged:
as §1

Assay [10] deals with T2, Neuropeptide FF receptor 1. Briefly: Agonist activity at human NPFF1 receptor expressed in COS1 cells assessed as [3H]inositol phosphate accumulation up to 10 uM after 2 hrs by liquid scintillation counting. In kind it is functional, cell-based. The conditions noted are these: cos-1.
Assay [11] has as its system Neuropeptide FF receptor 2 (Homo sapiens), Q9Y5X5 [D400A]. Briefly: Agonist activity at human NPFF2 receptor D6.59A mutant assessed as [3H]inositol phosphate accumulation at 31.6 uM after 2 hrs by liquid scintillation counting relative to NPFF.
Assay [12] concerns Neuropeptide FF receptor 2 (Homo sapiens), Q9Y5X5 [E310A]. Kind of assay: Agonist activity at human NPFF2 receptor E5.27A mutant assessed as [3H]inositol phosphate accumulation at 31.6 uM after 2 hrs by liquid scintillation counting relative to NPFF. The class given is functional. The procedure, abridged: as §1
The target in assay [13] is Neuropeptide FF receptor 2 (Homo sapiens, UniProt Q9Y5X5, Y415A). Briefly: Agonist activity at human NPFF2 receptor Y7.33A mutant assessed as [3H]inositol phosphate accumulation after 2 hrs by liquid scintillation counting. In kind it is functional. The procedure, abridged: as §1
Assay [14] addresses Neuropeptide FF receptor 2 (Homo sapiens, UniProt Q9Y5X5, E310A). Briefly: Agonist activity at human NPFF2 receptor E5.27A mutant assessed as [3H]inositol phosphate accumulation after 2 hrs by liquid scintillation counting. The class given is functional. Summed up: as §1
Assay [15] deals with Neuropeptide FF receptor 2 (Homo sapiens), Q9Y5X5 [Y417A]. Kind of assay: Partial agonist activity at human NPFF2 receptor F/Y7.35A mutant assessed as [3H]inositol phosphate accumulation at 10 uM after 2 hrs by liquid scintillation counting relative to NPFF. In kind it is functional.
For assay [16], the system named is Neuropeptide FF receptor 1 (Homo sapiens), Q9GZQ6 [E205A]. Briefly: Agonist activity at human NPFF1 receptor E5.27A mutant assessed as [3H]inositol phosphate accumulation at 10 uM after 2 hrs by liquid scintillation counting relative to NPVF. In kind it is functional. The procedure, abridged: as §1
Assay [17] concerns the target T2, Neuropeptide FF receptor 1. Kind of assay: Agonist activity at human NPFF1 receptor expressed in […] assessed as [3H]inositol phosphate accumulation after 2 hrs by liquid scintillation counting. In kind it is functional, cell-based, COS-1. The procedure, abridged: as §1
Assay [18] addresses Neuropeptide FF receptor 1 (Homo sapiens, UniProt Q9GZQ6, F311A). Briefly: Agonist activity at human NPFF1 receptor F/Y7.35A mutant assessed as [3H]inositol phosphate accumulation after 2 hrs by liquid scintillation counting. In kind it is functional. The procedure, abridged:
as §1

The target of assay [19] is T2, Neuropeptide FF receptor 1. Kind of assay: Agonist activity at human NPFF1 receptor expressed in COS1 cells assessed as [3H]inositol phosphate accumulation at 10 uM after 2 hrs by liquid scintillation counting relative to NPVF. The class given is functional, cell-based. The conditions noted are these: COS-1.
Assay [20] concerns the target T2, Neuropeptide FF receptor 1. Kind of assay: Ratio of EC50 for human NPFF1 receptor F/Y7.35A mutant to EC50 for human wild type NPFF1 receptor.
Assay [21] has as its system Neuropeptide FF receptor 1 (Homo sapiens), Q9GZQ6 [F311A]. Briefly: Agonist activity at human NPFF1 receptor F/Y7.35A mutant assessed as [3H]inositol phosphate accumulation at 10 uM after 2 hrs by liquid scintillation counting relative to NPVF. In kind it is functional.
Assay [22] concerns Neuropeptide FF receptor 2 (Homo sapiens), Q9Y5X5 [Y415A]. Kind of assay: Agonist activity at human NPFF2 receptor Y7.33A mutant assessed as [3H]inositol phosphate accumulation at 31.6 uM after 2 hrs by liquid scintillation counting relative to NPFF. In kind it is functional. Summed up:
as §1

The subject of assay [23] is Neuropeptide FF receptor 1 (Homo sapiens), Q9GZQ6 [D294A]. Briefly: Agonist activity at human NPFF1 receptor D6.59A mutant assessed as [3H]inositol phosphate accumulation at 31.6 uM after 2 hrs by liquid scintillation counting relative to NPVF. In kind it is functional. Summed up: as §1
Assay [24] deals with Neuropeptide FF receptor 1 (Homo sapiens, UniProt Q9GZQ6, Y309A). Briefly: Agonist activity at human NPFF1 receptor Y7.33A mutant assessed as [3H]inositol phosphate accumulation after 2 hrs by liquid scintillation counting. The class given is functional. Summed up: as §1
The test system of assay [25] is Neuropeptide FF receptor 1 (Homo sapiens), Q9GZQ6 [F311A]. Briefly: Agonist activity at human NPFF1 receptor F/Y7.35A mutant assessed as [3H]inositol phosphate accumulation at 31.6 uM after 2 hrs by liquid scintillation counting relative to NPVF. The class given is functional. Summed up:
as §1

For assay [26], the target named is Neuropeptide FF receptor 1 (Homo sapiens, UniProt Q9GZQ6, D294A). Kind of assay: Agonist activity at human NPFF1 receptor D6.59A mutant assessed as [3H]inositol phosphate accumulation after 2 hrs by liquid scintillation counting. In kind it is functional. Summed up:
as §1

Assay [27] relates to Neuropeptide FF receptor 1 (Homo sapiens), Q9GZQ6 [Y216A]. Kind of assay: Agonist activity at human NPFF1 receptor Y5.38A mutant assessed as [3H]inositol phosphate accumulation at 31.6 uM after 2 hrs by liquid scintillation counting relative to NPVF. The class given is functional. Summed up: as §1
For assay [28], the system named is Neuropeptide FF receptor 1 (Homo sapiens), Q9GZQ6 [Y309A]. Briefly: Agonist activity at human NPFF1 receptor Y7.33A mutant assessed as [3H]inositol phosphate accumulation at 10 uM after 2 hrs by liquid scintillation counting relative to NPVF. The class given is functional. Summed up: as §1
Assay [29] concerns the target Neuropeptide FF receptor 1 (Homo sapiens, UniProt Q9GZQ6, Y216A). Kind of assay: Agonist activity at human NPFF1 receptor Y5.38A mutant assessed as [3H]inositol phosphate accumulation after 2 hrs by liquid scintillation counting. In kind it is functional. The procedure, abridged: as §1
Assay [30] has as its target Neuropeptide FF receptor 1 (Homo sapiens, UniProt Q9GZQ6, E205A). Briefly: Agonist activity at human NPFF1 receptor E5.27A mutant assessed as [3H]inositol phosphate accumulation after 2 hrs by liquid scintillation counting. The class given is functional. Summed up: as §1
Assay [31] deals with Neuropeptide FF receptor 2 (Homo sapiens), Q9Y5X5 [D400A]. Briefly: Agonist activity at human NPFF2 receptor D6.59A mutant assessed as [3H]inositol phosphate accumulation at 31.6 uM after 2 hrs by liquid scintillation counting relative to NPFF. The class given is functional. The procedure, abridged: as §1
The test system of assay [32] is Neuropeptide FF receptor 2 (Homo sapiens), Q9Y5X5 [Y321A]. Briefly: Agonist activity at human NPFF2 receptor Y5.38A mutant assessed as [3H]inositol phosphate accumulation at 31.6 uM after 2 hrs by liquid scintillation counting relative to NPFF. The class given is functional. Summed up:
as §1

The subject of assay [33] is Neuropeptide FF receptor 1 (Homo sapiens), Q9GZQ6 [E205A]. Briefly: Agonist activity at human NPFF1 receptor E5.27A mutant assessed as [3H]inositol phosphate accumulation at 31.6 uM after 2 hrs by liquid scintillation counting relative to NPVF. The class given is functional. The procedure, abridged: as §1
Assay [34] concerns the target T2, Neuropeptide FF receptor 1. Briefly: Partial agonist activity at human NPFF1 receptor expressed in COS1 cells assessed as [3H]inositol phosphate accumulation at 10 uM after 2 hrs by liquid scintillation counting relative to NPVF. The class given is functional, cell-based. The conditions noted are these: COS-1.

Values joined by “and” are separate entries in the source; they are usually repeats but may differ in a detail not shown here. Equal entries are not always repeated.

Neuropeptide FF receptor 2 (Homo sapiens), Q9Y5X5 [Y321A], sequence (Q9Y5X5 whole entry Y321A): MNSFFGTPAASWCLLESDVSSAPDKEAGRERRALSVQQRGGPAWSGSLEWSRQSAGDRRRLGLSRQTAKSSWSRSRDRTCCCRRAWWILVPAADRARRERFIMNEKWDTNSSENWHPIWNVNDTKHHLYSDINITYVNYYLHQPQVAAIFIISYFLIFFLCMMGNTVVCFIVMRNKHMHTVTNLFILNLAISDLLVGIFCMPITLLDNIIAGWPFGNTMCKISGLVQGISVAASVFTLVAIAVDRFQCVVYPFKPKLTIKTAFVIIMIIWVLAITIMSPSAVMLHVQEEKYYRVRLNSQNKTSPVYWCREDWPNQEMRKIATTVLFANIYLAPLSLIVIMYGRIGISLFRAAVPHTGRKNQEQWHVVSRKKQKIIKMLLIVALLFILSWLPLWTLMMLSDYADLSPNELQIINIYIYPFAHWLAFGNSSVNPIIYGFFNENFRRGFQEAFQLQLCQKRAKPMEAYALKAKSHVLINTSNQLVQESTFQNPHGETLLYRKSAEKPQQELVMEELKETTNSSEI
T2 sequence (Q9GZQ6 whole entry): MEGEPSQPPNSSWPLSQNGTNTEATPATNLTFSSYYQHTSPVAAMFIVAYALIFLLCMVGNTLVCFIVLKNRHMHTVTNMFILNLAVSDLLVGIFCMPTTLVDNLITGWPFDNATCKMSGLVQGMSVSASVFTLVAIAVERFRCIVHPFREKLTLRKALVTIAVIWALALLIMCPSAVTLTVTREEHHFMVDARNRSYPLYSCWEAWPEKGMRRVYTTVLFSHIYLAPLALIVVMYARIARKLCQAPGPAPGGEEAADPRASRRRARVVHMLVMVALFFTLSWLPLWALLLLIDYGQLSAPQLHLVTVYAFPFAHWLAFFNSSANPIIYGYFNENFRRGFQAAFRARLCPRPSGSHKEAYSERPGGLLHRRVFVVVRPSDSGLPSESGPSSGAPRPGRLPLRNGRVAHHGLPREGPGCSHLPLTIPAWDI
Neuropeptide FF receptor 2 (Homo sapiens, UniProt Q9Y5X5, Y417A), sequence (Q9Y5X5 whole entry Y417A): as the sequence (Q9Y5X5 whole entry Y321A) above, with A321Y, Y417A counted along it
Neuropeptide FF receptor 2 (Homo sapiens), Q9Y5X5 [Y417A], sequence (Q9Y5X5 whole entry Y417A): as the sequence (Q9Y5X5 whole entry Y321A) above, with A321Y, Y417A counted along it
T1 sequence (Q9Y5X5 whole entry): as the sequence (Q9Y5X5 whole entry Y321A) above, with A321Y counted along it
Neuropeptide FF receptor 2 (Homo sapiens), Q9Y5X5 [D400A], sequence (Q9Y5X5 whole entry D400A): as the sequence (Q9Y5X5 whole entry Y321A) above, with A321Y, D400A counted along it
Neuropeptide FF receptor 2 (Homo sapiens, UniProt Q9Y5X5, D400A), sequence (Q9Y5X5 whole entry D400A): as the sequence (Q9Y5X5 whole entry Y321A) above, with A321Y, D400A counted along it
Neuropeptide FF receptor 2 (Homo sapiens, UniProt Q9Y5X5, E310A), sequence (Q9Y5X5 whole entry E310A): as the sequence (Q9Y5X5 whole entry Y321A) above, with E310A, A321Y counted along it
Neuropeptide FF receptor 2 (Homo sapiens), Q9Y5X5 [E310A], sequence (Q9Y5X5 whole entry E310A): as the sequence (Q9Y5X5 whole entry Y321A) above, with E310A, A321Y counted along it
Neuropeptide FF receptor 2 (Homo sapiens, UniProt Q9Y5X5, Y321A), sequence (Q9Y5X5 whole entry Y321A): as the sequence (Q9Y5X5 whole entry Y321A) above
Neuropeptide FF receptor 1 (Homo sapiens, UniProt Q9GZQ6, F311A), sequence (Q9GZQ6 whole entry F311A): as the sequence (Q9GZQ6 whole entry) above, with F311A counted along it
Neuropeptide FF receptor 1 (Homo sapiens), Q9GZQ6 [F311A], sequence (Q9GZQ6 whole entry F311A): as the sequence (Q9GZQ6 whole entry) above, with F311A counted along it
Neuropeptide FF receptor 1 (Homo sapiens), Q9GZQ6 [E205A], sequence (Q9GZQ6 whole entry E205A): as the sequence (Q9GZQ6 whole entry) above, with E205A counted along it
Neuropeptide FF receptor 2 (Homo sapiens), Q9Y5X5 [Y415A], sequence (Q9Y5X5 whole entry Y415A): as the sequence (Q9Y5X5 whole entry Y321A) above, with A321Y, Y415A counted along it
Neuropeptide FF receptor 2 (Homo sapiens, UniProt Q9Y5X5, Y415A), sequence (Q9Y5X5 whole entry Y415A): as the sequence (Q9Y5X5 whole entry Y321A) above, with A321Y, Y415A counted along it
Neuropeptide FF receptor 1 (Homo sapiens), Q9GZQ6 [Y216A], sequence (Q9GZQ6 whole entry Y216A): as the sequence (Q9GZQ6 whole entry) above, with Y216A counted along it
Neuropeptide FF receptor 1 (Homo sapiens, UniProt Q9GZQ6, Y216A), sequence (Q9GZQ6 whole entry Y216A): as the sequence (Q9GZQ6 whole entry) above, with Y216A counted along it
Neuropeptide FF receptor 1 (Homo sapiens), Q9GZQ6 [D294A], sequence (Q9GZQ6 whole entry D294A): as the sequence (Q9GZQ6 whole entry) above, with D294A counted along it
Neuropeptide FF receptor 1 (Homo sapiens, UniProt Q9GZQ6, D294A), sequence (Q9GZQ6 whole entry D294A): as the sequence (Q9GZQ6 whole entry) above, with D294A counted along it
Neuropeptide FF receptor 1 (Homo sapiens, UniProt Q9GZQ6, E205A), sequence (Q9GZQ6 whole entry E205A): as the sequence (Q9GZQ6 whole entry) above, with E205A counted along it
Neuropeptide FF receptor 1 (Homo sapiens, UniProt Q9GZQ6, Y309A), sequence (Q9GZQ6 whole entry Y309A): as the sequence (Q9GZQ6 whole entry) above, with Y309A counted along it
Neuropeptide FF receptor 1 (Homo sapiens), Q9GZQ6 [Y309A], sequence (Q9GZQ6 whole entry Y309A): as the sequence (Q9GZQ6 whole entry) above, with Y309A counted along it

Take `N=C(N)N/N=C/C12CC3CC(CC(C3)C1)C2`: the EC50 in [1] was 298 nM; in assay [2] it was 301 nM; in [3] it was 8860 nM; in [9], 2450 nM; in [10] it was “Not Active”; in assay [13], 8330 nM. The concentration for a half-maximal effect (EC50) in [14] was more than 10000 nM. For the same compound, the maximum response (Emax) in assay [4] was 132%; in assay [5], 83% and 69%; in assay [6] it was 83%; in [7], 107%; in assay [11], 140%; in [12] it was 59%. In addition, the Kb in assay [8] was 41.7 nM.

As for `NC(N)=NCCC[C@@H](NC(=O)C(c1ccccc1)c1ccccc1)C(=O)NCc1ccc(O)cc1`, the maximal response (Emax) in assay [4] worked out at 57%; in assay [15], 51%. Also, the concentration for a half-maximal effect (EC50) entry in assay [10] is “Not Active”.

On to `CC(C)C[C@H](NC(=O)[C@H](CC(N)=O)NC(=O)[C@@H]1CCCN1C(=O)[C@@H](N)C(C)C)C(=O)N1CCC[C@H]1C(=O)N[C@@H](CCC(N)=O)C(=O)N[C@@H](CCCNC(=N)N)C(=O)N[C@@H](Cc1ccccc1)C(N)=O`, for which the Emax in assay [16] turned out to be 66%.

For `NC(=O)[C@H](Cc1ccccc1)NC(=O)[C@H](CCCN=C(N)N)NC(=O)C12CC3CC(CC(C3)C1)C2`, the EC50 was 379 nM in assay [1], 472 nM in assay [2], 71 nM in assay [17] and 462 nM in assay [18].

Regarding `N=C(N)NCCC[C@H](NC(=O)C12CC3CC(CC(C3)C1)C2)C(=O)N[C@@H](Cc1ccccc1)C(N)=O`, the Emax in assay [4] was found to be 75%; in assay [7], 75%; in assay [19] it was 93%; in [21], 89%. Further, the Ratio EC50 in assay [20] came to 271.

For `N=C(N)NCCC[C@@H](NC(=O)C(c1ccccc1)c1ccccc1)C(=O)NCc1ccc(O)cc1`, the EC50 in assay [1] is 233 nM; in assay [2], 113 nM. Also, the Kb in [8] was 20.9 nM.

For `N=C(N)N/N=C/c1ccc(-c2ccc(Br)cc2C(F)(F)F)o1`, the Emax in assay [22] was 78%; in [4], 118%; in [23], 85%; in [25] it was 88%; in assay [7], 100%; in [27], 37%. Also, the maximal response (Emax) worked out at 111% in [28]; 110% in assay [19]; 24% in assay [12]; 77% in assay [31]; 65% in [32]; 21% in assay [33]. Also, the EC50 is 1660 nM in [1]; 1260 nM in assay [2]; more than 10000 nM in assay [3]; 4610 nM in [24]; more than 10000 nM in assay [26]; more than 10000 nM in assay [29]. Moreover, the concentration giving a half-maximal response (EC50) is more than 10000 nM in [9]; more than 10000 nM in assay [30]; 5620 nM in [17]; more than 10000 nM in assay [13]; more than 10000 nM in assay [18]; more than 10000 nM in assay [14].

For `N=C(N)N/N=C/c1ccc(Br)c(Br)c1`, the concentration for a half-maximal effect (EC50) in assay [1] was determined as 2190 nM; in assay [17], 527 nM. The maximal effect (Emax) in assay [34] amounted to 22%.

Regarding `N=C(N)N/N=C/c1ccc(Cl)c(C(F)(F)F)c1`, the EC50 in [17] turned out to be 2370 nM.

For orientation: EC50 means the midpoint of the concentration-response curve. One may read the Emax as the maximal effect, on the per cent scale that the assay sets.
